Experimental data: ChEMBL document CHEMBL4732181, “Pyrazolo[3,4-d]pyrimidine-based dual EGFR T790M/HER2 inhibitors: Design, synthesis, structure-activity relationship and biological activity as potential antitumor and anticonvulsant agents” (Eur J Med Chem, 2021)
pIC50: −log10 of the molar value. Active and inactive are the calls of the source. The rule behind the calls is not given here.

Tests used:
MCF7 [1] = assay: Induction of apoptosis in human MCF7 cells assessed as increase in Bax/Bcl-2 ratio at IC50 concentration after 24 hrs by ELISA; assay type: functional, cell-based
In short: (§1)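 Cells treated at IC50 for 24 h and lysed in cell extraction buffer. Lysate diluted in standard diluent buffer and human caspase-3, -7, -9, Bax and Bcl-2 quantified by immunoassay kit (pg/mL). Fold change calculated against untreated control cells.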

WI-38 = assay: Cytotoxicity against human WI-38 cells assessed as reduction in cell viability after 48 hrs by MTT assay; assay type: cell-based; settings: WI-38, 48 h
In short: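 Cells from ATCC grown in DMEM with 10% FBS, insulin and 1% penicillin-streptomycin. Plated at 1.2-1.8 × 10,000 cells/well for 24 h, then exposed to compounds in DMSO vehicle for 48 h. MTT 0.5 mg/ml added for 2 h; absorbance read at 570 nm. Experiments run in triplicate.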

Mus musculus [2] = assay: Anticonvulsant activity against mouse model of LiCa/pilocarpine-induced status epilepticus assessed as total power at 20 mg/kg, po for 10 days by EEG method relative to control; assay type: functional; settings: time 10 day
In short: (§2)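 Male mice (20-30 g), five per group, dosed orally once daily for 10 days. Status epilepticus was then induced with LiCa (3 mEq/kg i.p.), atropine sulfate (1 mg/kg i.p.) 30 min before pilocarpine, and pilocarpine HCl (300 mg/kg i.p.) 2 h after LiCa. Normal controls received oral distilled water. Comparators were untreated SE, phenytoin and lamotrigine. One-way ANOVA with Tukey post-hoc; mean ± SD.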

MCF7 [3] = assay: Induction of apoptosis in human MCF7 cells assessed as late apoptotic cells at IC50 concentration after 24 hrs by annexin-V-FITC/PI staining based flow cytometric analysis (reference value: 0.47%)
Mus musculus [4] = assay: Anticonvulsant activity against mouse model of LiCa/pilocarpine-induced status epilepticus assessed as power pV2 at 20 mg/kg, po for 10 days by EEG method relative to control; assay type: functional; settings: time 10 day; in short: as §2
MCF7 [5] = assay: Induction of cell cycle arrest in human MCF7 cells assessed as cell increase in accumulation at G2/M phase at IC50 concentration after 24 hrs by propidium iodide staining based flow cytometric analysis; assay type: functional
MCF7 [6] = assay: Induction of apoptosis in human MCF7 cells assessed as increase in late apoptotic cells at IC50 concentration after 24 hrs by annexin-V-FITC/PI staining based flow cytometric analysis; assay type: functional
Mus musculus [7] = assay: Anticonvulsant activity against mouse model of LiCa/pilocarpine-induced status epilepticus assessed as mean power frequency at 20 mg/kg, po for 10 days by EEG method relative to control; assay type: functional; settings: time 10 day; in short: as §2
MCF7 [8] = assay: Induction of cell cycle arrest in human MCF7 cells assessed as cell accumulation at G2/M phase at IC50 concentration after 24 hrs by propidium iodide staining based flow cytometric analysis (reference value: 3.89%); assay type: functional
[9] = molecular target: T1, Receptor tyrosine-protein kinase erbB-2 (Homo sapiens, UniProt P04626); assay: Inhibition of HER2 (unknown origin)
T1 sequence (P04626 whole entry): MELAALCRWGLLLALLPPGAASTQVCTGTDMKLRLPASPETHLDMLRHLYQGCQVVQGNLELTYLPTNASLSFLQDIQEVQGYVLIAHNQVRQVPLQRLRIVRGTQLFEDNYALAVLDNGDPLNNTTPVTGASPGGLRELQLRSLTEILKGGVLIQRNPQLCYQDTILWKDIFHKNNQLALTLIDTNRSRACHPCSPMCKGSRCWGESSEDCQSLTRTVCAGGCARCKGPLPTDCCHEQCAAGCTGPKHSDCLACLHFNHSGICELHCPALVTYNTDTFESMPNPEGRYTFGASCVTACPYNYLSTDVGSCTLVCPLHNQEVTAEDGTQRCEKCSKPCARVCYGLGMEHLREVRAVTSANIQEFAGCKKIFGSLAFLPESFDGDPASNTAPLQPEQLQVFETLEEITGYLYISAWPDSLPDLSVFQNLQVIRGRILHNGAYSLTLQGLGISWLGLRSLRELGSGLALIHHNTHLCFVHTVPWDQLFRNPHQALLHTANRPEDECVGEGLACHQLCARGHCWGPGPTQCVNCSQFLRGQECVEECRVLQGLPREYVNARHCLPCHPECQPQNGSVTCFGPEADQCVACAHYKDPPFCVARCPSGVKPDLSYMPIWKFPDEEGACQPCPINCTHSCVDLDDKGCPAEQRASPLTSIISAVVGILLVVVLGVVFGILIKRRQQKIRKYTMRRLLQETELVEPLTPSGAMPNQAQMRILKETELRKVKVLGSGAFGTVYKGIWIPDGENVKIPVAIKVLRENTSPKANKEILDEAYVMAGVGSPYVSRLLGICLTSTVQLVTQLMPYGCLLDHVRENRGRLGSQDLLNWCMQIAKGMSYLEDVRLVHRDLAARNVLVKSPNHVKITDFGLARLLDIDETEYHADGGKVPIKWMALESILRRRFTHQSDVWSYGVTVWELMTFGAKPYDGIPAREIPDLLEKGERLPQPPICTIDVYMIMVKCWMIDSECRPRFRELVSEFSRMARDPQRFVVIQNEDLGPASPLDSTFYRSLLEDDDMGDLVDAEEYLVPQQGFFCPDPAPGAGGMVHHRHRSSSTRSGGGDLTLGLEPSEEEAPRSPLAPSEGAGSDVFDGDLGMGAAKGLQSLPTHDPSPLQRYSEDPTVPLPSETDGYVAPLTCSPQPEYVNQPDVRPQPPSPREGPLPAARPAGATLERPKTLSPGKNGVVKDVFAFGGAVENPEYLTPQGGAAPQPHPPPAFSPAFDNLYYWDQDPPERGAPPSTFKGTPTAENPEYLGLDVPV
In short: (§3)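 Cell-free immunoassay kit measuring EGFR T790M/HER2 kinase inhibition. Percent inhibition screened at 10 µM. IC50 obtained from four concentrations (0.01-10 µM) by fitting E(%) = Emax/(1+[I]/ID50) to a dose-response curve. Mean of two independent replicates.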

MCF7 [10] = assay: Induction of apoptosis in human MCF7 cells assessed as early apoptotic cells at IC50 concentration after 24 hrs by annexin-V-FITC/PI staining based flow cytometric analysis (reference value: 0.84%)
MCF7 [11] = assay: Induction of cell cycle arrest in human MCF7 cells assessed as cell accumulation at pre-G1 phase at IC50 concentration after 24 hrs by propidium iodide staining based flow cytometric analysis (reference value: 1.49%); assay type: functional
Mus musculus [12] = assay: Anticonvulsant activity against mouse model of LiCa/pilocarpine-induced status epilepticus assessed as amplitude at 20 mg/kg, po for 10 days by EEG method relative to control; assay type: functional; settings: time 10 day; in short: as §2
[13] = molecular target: T1, Receptor tyrosine-protein kinase erbB-2; assay: Inhibition of HER2 (unknown origin) at 10 uM relative to control; in short: as §3
Mus musculus [14] = assay: Anticonvulsant activity against mouse model of LiCa/pilocarpine-induced status epilepticus assessed as spectral edge frequency at 20 mg/kg, po for 10 days by EEG method relative to control; assay type: functional; settings: time 10 day; in short: as §2
Mus musculus [15] = assay: Anticonvulsant activity against mouse model of LiCa/pilocarpine-induced status epilepticus assessed as delta at 20 mg/kg, po for 10 days by EEG method relative to control; assay type: functional; settings: time 10 day; in short: as §2
MCF7 [16] = assay: Induction of apoptosis in human MCF7 cells assessed as increase in early apoptotic cells at IC50 concentration after 24 hrs by annexin-V-FITC/PI staining based flow cytometric analysis; assay type: functional
MCF7 [17] = assay: Induction of cell cycle arrest in human MCF7 cells assessed as cell accumulation at S phase at IC50 concentration after 24 hrs by propidium iodide staining based flow cytometric analysis (reference value: 42.34%); assay type: functional
MCF7 [18] = assay: Induction of apoptosis in human MCF7 cells assessed as decrease in Bcl-2 protein expression at IC50 concentration after 24 hrs by ELISA; assay type: functional; in short: as §1
MCF7 [19] = assay: Induction of apoptosis in human MCF7 cells assessed as increase in caspace-3 protein expression at IC50 concentration after 24 hrs by ELISA; assay type: functional; in short: as §1
Mus musculus [20] = assay: Anticonvulsant activity against mouse model of LiCa/pilocarpine-induced status epilepticus assessed as GABA level in brain at 20 mg/kg, po for 10 days by ELISA relative to control; assay type: functional; settings: time 10 day; in short: as §2
MCF7 [21] = assay: Induction of apoptosis in human MCF7 cells assessed as increase in caspace-7 protein expression at IC50 concentration after 24 hrs by ELISA; assay type: functional; in short: as §1
MCF7 [22] = assay: Induction of apoptosis in human MCF7 cells assessed as increase in caspace-9 protein expression at IC50 concentration after 24 hrs by ELISA; assay type: functional; in short: as §1
[23] = molecular target: Epidermal growth factor receptor (Homo sapiens, UniProt P00533, T790M); assay: Inhibition of EGFR T790M mutant (unknown origin)
Sequence of Epidermal growth factor receptor (P00533 25-1210 T790M limits assumed): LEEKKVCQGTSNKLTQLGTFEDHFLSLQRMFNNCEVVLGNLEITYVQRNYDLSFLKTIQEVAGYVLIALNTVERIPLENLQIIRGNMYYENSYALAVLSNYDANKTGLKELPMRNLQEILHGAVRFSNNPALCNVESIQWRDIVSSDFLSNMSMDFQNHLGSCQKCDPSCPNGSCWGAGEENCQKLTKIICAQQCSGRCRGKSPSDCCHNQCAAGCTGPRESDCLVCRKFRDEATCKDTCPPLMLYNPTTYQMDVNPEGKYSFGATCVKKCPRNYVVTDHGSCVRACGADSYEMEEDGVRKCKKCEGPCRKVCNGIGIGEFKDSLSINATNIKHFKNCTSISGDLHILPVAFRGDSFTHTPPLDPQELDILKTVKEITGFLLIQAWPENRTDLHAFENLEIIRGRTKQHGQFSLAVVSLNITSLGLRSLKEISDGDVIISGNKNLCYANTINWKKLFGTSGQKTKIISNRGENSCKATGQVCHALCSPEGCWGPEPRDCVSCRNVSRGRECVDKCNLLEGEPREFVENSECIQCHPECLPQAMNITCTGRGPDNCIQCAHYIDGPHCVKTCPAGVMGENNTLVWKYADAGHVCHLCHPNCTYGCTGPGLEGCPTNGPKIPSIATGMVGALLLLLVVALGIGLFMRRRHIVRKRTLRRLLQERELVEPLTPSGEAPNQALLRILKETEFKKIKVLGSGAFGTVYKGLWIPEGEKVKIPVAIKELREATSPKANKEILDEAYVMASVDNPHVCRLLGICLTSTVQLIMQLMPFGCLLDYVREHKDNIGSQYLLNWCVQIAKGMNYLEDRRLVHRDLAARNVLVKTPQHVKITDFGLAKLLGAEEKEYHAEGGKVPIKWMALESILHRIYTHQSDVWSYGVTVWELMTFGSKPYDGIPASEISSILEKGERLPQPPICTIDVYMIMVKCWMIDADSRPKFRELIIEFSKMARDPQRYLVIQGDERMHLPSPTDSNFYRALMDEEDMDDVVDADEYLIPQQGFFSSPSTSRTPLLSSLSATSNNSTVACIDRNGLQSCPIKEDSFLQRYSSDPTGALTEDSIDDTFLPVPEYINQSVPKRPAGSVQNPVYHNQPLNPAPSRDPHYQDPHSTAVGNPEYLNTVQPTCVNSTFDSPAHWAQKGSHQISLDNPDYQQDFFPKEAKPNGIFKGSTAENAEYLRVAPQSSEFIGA

Mus musculus [24] = assay: Anticonvulsant activity against mouse model of LiCa/pilocarpine-induced status epilepticus assessed as GSH level in brain at 20 mg/kg, po for 10 days by calorimetric method relative to control; assay type: functional; settings: time 10 day; in short: as §2
Mus musculus [25] = assay: Anticonvulsant activity against mouse model of LiCa/pilocarpine-induced status epilepticus assessed as total power density at 20 mg/kg, po for 10 days by EEG method relative to control; assay type: functional; settings: time 10 day; in short: as §2
MCF7 [26] = assay: Induction of cell cycle arrest in human MCF7 cells assessed as cell accumulation at G1 phase at IC50 concentration after 24 hrs by propidium iodide staining based flow cytometric analysis (reference value: 53.77%); assay type: functional
Mus musculus [27] = assay: Anticonvulsant activity against mouse model of LiCa/pilocarpine-induced status epilepticus assessed as theta at 20 mg/kg, po for 10 days by EEG method relative to control; assay type: functional; settings: time 10 day; in short: as §2
Mus musculus [28] = assay: Anticonvulsant activity against mouse model of LiCa/pilocarpine-induced status epilepticus assessed as MDA level in brain at 20 mg/kg, po for 10 days by calorimetric method relative to control; assay type: functional; settings: time 10 day; in short: as §2
Mus musculus [29] = assay: Anticonvulsant activity against mouse model of LiCa/pilocarpine-induced status epilepticus assessed as alpha at 20 mg/kg, po for 10 days by EEG method relative to control; assay type: functional; settings: time 10 day; in short: as §2
Mus musculus [30] = assay: Anticonvulsant activity against mouse model of LiCa/pilocarpine-induced status epilepticus assessed as amplitude density at 20 mg/kg, po for 10 days by EEG method relative to control; assay type: functional; settings: time 10 day; in short: as §2
Mus musculus [31] = assay: Anticonvulsant activity against mouse model of LiCa/pilocarpine-induced status epilepticus assessed as Glutamate level in brain at 20 mg/kg, po for 10 days by ELISA relative to control; assay type: functional; settings: time 10 day; in short: as §2
MCF7 [32] = assay: Induction of apoptosis in human MCF7 cells assessed as increase in Bax protein expression at IC50 concentration after 24 hrs by ELISA; assay type: functional; in short: as §1

COc1ccc(/C=C2/N=C(c3ccc(Cl)cc3)N(C(=O)Cc3nc4c(c(C)nn4-c4ccccc4)c(=O)[nH]3)NC2=O)cc1
Activity (MCF7 [1]): Active | pIC50 (WI-38): 7.26 | Activity (Mus musculus [2]): 13.12% | Activity (MCF7 [3]): 13.9% | Activity (Mus musculus [4]): 132.38% | fold change (FC) (MCF7 [5]): 11.97 | fold change (FC) (MCF7 [6]): 29.5 | Activity (Mus musculus [7]): -28.59% | Activity (MCF7 [8]): 46.57% | pIC50 [9]: 6.06 | Activity (MCF7 [10]): 4.98% | Activity (MCF7 [11]): 22.12% | Activity (Mus musculus [12]): 47.56% | inhibition [13]: 86.7% | Activity (Mus musculus [14]): -20.21% | Activity (Mus musculus [15]): 258.15% | fold change (FC) (MCF7 [16]): 5.6 | Activity (MCF7 [17]): 28.34% | fold change (FC) (MCF7 [18]): 3.4 | fold change (FC) (MCF7 [19]): 12 | Activity (Mus musculus [20]): 71.54% | fold change (FC) (MCF7 [21]): 7.9 | fold change (FC) (MCF7 [22]): 22.9 | pIC50 [23]: 6.64 | Activity (Mus musculus [24]): 179.51% | Activity (Mus musculus [25]): 174.78% | Activity (MCF7 [26]): 25.09% | Activity (Mus musculus [27]): 55.17% | Activity (Mus musculus [28]): -50% | Activity (Mus musculus [29]): 28.04% | Activity (Mus musculus [30]): 67.48% | Activity (Mus musculus [31]): -36.07% | fold change (FC) (MCF7 [32]): 5.6
